Results on one molecule are retold here after ChEMBL document CHEMBL1133105, “Antimalarial, antitrypanosomal, and antileishmanial activities and cytotoxicity of bis(9-amino-6-chloro-2-methoxyacridines): influence of the linker” (J Med Chem, 2000).

One experiment has as its system Leishmania infantum. The experiment in a line: Percentage of activity against Leishmania infantum 6.25 uM.
Details: not given
In kind it is functional. The essentials: (§1)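 Starch-stimulated mouse peritoneal macrophages, 30 000/well, infected after 24 h with spleen-derived L. infantum amastigotes (10:1) together with 2-fold drug dilutions (12.5–1.56 µM). Incubated 7 days at 37 °C, 5% CO2. Wright-stained slides scored microscopically as % reduction of total parasite load or of infected macrophages. Uninfected treated cultures judged microscopically for macrophage toxicity.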
As for `COc1ccc2nc3cc(Cl)ccc3c(NCCCN(CCCNc3c4ccc(Cl)cc4nc4ccc(OC)cc34)C(=O)C(C)NC(=O)OC(C)(C)C)c2c1` (stereo not drawn), the “Antileishmanial activity (% reduction of parasite load)” value is 95%.

The subject of a further experiment is Leishmania infantum. The experiment in a line: Percentage of activity against Leishmania infantum at 1.56 uM.
Details: not given
The format is functional. The essentials: as §1
As for `COc1ccc2nc3cc(Cl)ccc3c(NCCCN(CCCNc3c4ccc(Cl)cc4nc4ccc(OC)cc34)C(=O)C(C)NC(=O)OC(C)(C)C)c2c1` (stereo not drawn), the “Antileishmanial activity (% reduction of parasite load)” value is given as 40%.

In another experiment the test system is Leishmania infantum. Description: Percentage of activity against Leishmania infantum at 12.5 uM Concentration; Toxic upon mouse primary peritoneal macrophages. In kind it is functional, organism-based.
Details: not given
The essentials: as §1
As to `COc1ccc2nc3cc(Cl)ccc3c(NCCCN(CCCNc3c4ccc(Cl)cc4nc4ccc(OC)cc34)C(=O)C(C)NC(=O)OC(C)(C)C)c2c1` (stereo not drawn), the Cytotoxicity result was “Toxic”.

Another experiment has as its system Leishmania infantum. Description: Percentage of activity against Leishmania infantum at 3.13 uM. In kind it is functional.
Details: not given
A digest of the protocol: as §1
Consider `COc1ccc2nc3cc(Cl)ccc3c(NCCCN(CCCNc3c4ccc(Cl)cc4nc4ccc(OC)cc34)C(=O)C(C)NC(=O)OC(C)(C)C)c2c1` (stereo not drawn), for which the “Percent antileishmanial activity (reduction of parasite load)” value amounted to 60%.

In another experiment the test system is MRC5. Description: Cytotoxicity on MRC-5 cells at 12.5 uM. In kind it is functional. The note with it: Homo sapiens. A digest of the protocol:
(§2)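 MRC-5 human diploid embryonic lung cells seeded at 5 000/well, washed after 24 h, then given 2-fold drug dilutions (25, 12.5, 6.25, 3.13 µM) in RPMI + 5% FCS, final DMSO below 0.5%. Incubated 7 days at 37 °C, 5% CO2. MTT colorimetric read-out, scored as % reduction of absorbance at 540 nm versus untreated controls.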
The molecule `COc1ccc2nc3cc(Cl)ccc3c(NCCCN(CCCNc3c4ccc(Cl)cc4nc4ccc(OC)cc34)C(=O)C(C)NC(=O)OC(C)(C)C)c2c1` (stereo not drawn) had a cytotoxicity at 12.5 µM of 100%.

Another experiment deals with MRC5. The experiment in a line: Cytotoxicity on MRC-5 cells at 25 uM. In kind it is functional. The note with it: Homo sapiens. A digest of the protocol: as §2
In turn, `COc1ccc2nc3cc(Cl)ccc3c(NCCCN(CCCNc3c4ccc(Cl)cc4nc4ccc(OC)cc34)C(=O)C(C)NC(=O)OC(C)(C)C)c2c1` (stereo not drawn) registered a cytotoxicity at 25 µM of 100%.

The test system of the next experiment is MRC5. The experiment in a line: Cytotoxicity on MRC-5 cells at 3.13 uM. The format is functional. The note with it: Homo sapiens. The essentials:
as §2
Molecule `COc1ccc2nc3cc(Cl)ccc3c(NCCCN(CCCNc3c4ccc(Cl)cc4nc4ccc(OC)cc34)C(=O)C(C)NC(=O)OC(C)(C)C)c2c1` (stereo not drawn) registered a cytotoxicity at 3.13 µM of 0%.

For the next experiment, the system named is MRC5. Description: Cytotoxicity on MRC-5 cells at 6.25 uM. The note with it: Homo sapiens. The format is functional. The essentials:
as §2
`COc1ccc2nc3cc(Cl)ccc3c(NCCCN(CCCNc3c4ccc(Cl)cc4nc4ccc(OC)cc34)C(=O)C(C)NC(=O)OC(C)(C)C)c2c1` (stereo not drawn): the cytotoxicity at 6.25 µM was determined as 100%.

In another experiment the test system is Plasmodium falciparum. Description: Parasite growth inhibition against Plasmodium falciparum W2.
Details: not given
The format is functional, organism-based. The essentials: (§3)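 Asynchronous cultures of each strain on human erythrocytes (0.5% parasitemia, 1% final hematocrit) were exposed to serially diluted drug for 24 h at 37 °C. Then 0.5 µCi [3H]hypoxanthine per well was added for 24 h. Incorporation was compared with a drug-free control on the same plate. IC50 was taken from the concentration-response curve as the mean of several independent experiments. DMSO was at most 0.1%.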
In general, IC50 refers to the point on the concentration scale where inhibition reaches its midpoint. A lower IC50 goes with greater potency. Consider `COc1ccc2nc3cc(Cl)ccc3c(NCCCN(CCCNc3c4ccc(Cl)cc4nc4ccc(OC)cc34)C(=O)C(C)NC(=O)OC(C)(C)C)c2c1` (stereo not drawn), for which the IC50 came to 10 nM.

Another experiment concerns Plasmodium falciparum. The experiment in a line: Parasite growth inhibition against Plasmodium falciparum F32A. In kind it is functional, organism-based.
Details: not given
The essentials:
as §3
`COc1ccc2nc3cc(Cl)ccc3c(NCCCN(CCCNc3c4ccc(Cl)cc4nc4ccc(OC)cc34)C(=O)C(C)NC(=O)OC(C)(C)C)c2c1` (stereo not drawn) had an IC50 of 66 nM.

Another experiment deals with Plasmodium falciparum. The experiment in a line: Parasite growth inhibition against Plasmodium falciparum FCM29.
Details: not given
The format is functional, organism-based. The essentials: as §3
`COc1ccc2nc3cc(Cl)ccc3c(NCCCN(CCCNc3c4ccc(Cl)cc4nc4ccc(OC)cc34)C(=O)C(C)NC(=O)OC(C)(C)C)c2c1` (stereo not drawn): the IC50 amounted to 11 nM.

The next experiment deals with Plasmodium falciparum. Description: In vitro sensitivity for Plasmodium falciparum FcB1R. In kind it is functional, organism-based.
Details: not given
The essentials:
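Asynchronous P. falciparum cultures in human erythrocytes (0.5% parasitemia, 1% haematocrit) exposed to serially diluted drug for 24 h at 37 °C. [3H]hypoxanthine (0.5 µCi/well) then added for a further 24 h. Uptake compared with drug-free controls on the same plate. IC50 taken from the concentration–response curve, averaged over independent experiments. DMSO ≤0.1%.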
For `COc1ccc2nc3cc(Cl)ccc3c(NCCCN(CCCNc3c4ccc(Cl)cc4nc4ccc(OC)cc34)C(=O)C(C)NC(=O)OC(C)(C)C)c2c1` (stereo not drawn), the half-maximal inhibitory concentration (IC50) turned out to be 31 nM.

Another experiment has as its system Plasmodium falciparum. Description: Parasite growth inhibition against Plasmodium falciparum GP1.
Details: not given
In kind it is functional, organism-based. A digest of the protocol: as §3
As for `COc1ccc2nc3cc(Cl)ccc3c(NCCCN(CCCNc3c4ccc(Cl)cc4nc4ccc(OC)cc34)C(=O)C(C)NC(=O)OC(C)(C)C)c2c1` (stereo not drawn), half-maximal inhibition (IC50) was put at 35 nM.

The test system of the next experiment is Plasmodium falciparum. The experiment in a line: Parasite growth inhibition against Plasmodium falciparum K1. In kind it is functional, organism-based.
Details: not given
The essentials: as §3
Turning to `COc1ccc2nc3cc(Cl)ccc3c(NCCCN(CCCNc3c4ccc(Cl)cc4nc4ccc(OC)cc34)C(=O)C(C)NC(=O)OC(C)(C)C)c2c1` (stereo not drawn), the IC50 came to 12 nM.

The next experiment concerns Trypanosoma cruzi. The experiment in a line: Percentage of activity against Trypanosoma cruzi at 1.56 uM.
Details: not given
In kind it is functional. A digest of the protocol: (§4)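 Mouse peritoneal macrophages, 30 000/well, infected after 24 h with about 100 000 T. cruzi trypomastigotes per well plus 2-fold drug dilutions (12.5–1.56 µM). Incubated 4 days at 37 °C, 5% CO2. Methanol-fixed, Giemsa-stained and scored microscopically as % reduction of total parasite load (free trypomastigotes plus intracellular amastigotes) versus untreated controls.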
As for `COc1ccc2nc3cc(Cl)ccc3c(NCCCN(CCCNc3c4ccc(Cl)cc4nc4ccc(OC)cc34)C(=O)C(C)NC(=O)OC(C)(C)C)c2c1` (stereo not drawn), the Parasite load reduction was 0%.

Another experiment deals with Trypanosoma cruzi. Description: Percentage of activity against Trypanosoma cruzi at 12.5 uM; Toxic upon mouse primary peritoneal macrophages.
Details: not given
In kind it is functional, organism-based. A digest of the protocol: as §4
`COc1ccc2nc3cc(Cl)ccc3c(NCCCN(CCCNc3c4ccc(Cl)cc4nc4ccc(OC)cc34)C(=O)C(C)NC(=O)OC(C)(C)C)c2c1` (stereo not drawn): the Cytotoxicity result is “Toxic”.

A further experiment relates to Trypanosoma cruzi. Description: Percentage of activity against Trypanosoma cruzi at 3.13 uM. In kind it is functional.
Details: not given
A digest of the protocol: as §4
`COc1ccc2nc3cc(Cl)ccc3c(NCCCN(CCCNc3c4ccc(Cl)cc4nc4ccc(OC)cc34)C(=O)C(C)NC(=O)OC(C)(C)C)c2c1` (stereo not drawn): the “Reduction of T. cruzi parasite load” value amounted to 40%.

The next experiment concerns Trypanosoma cruzi. Description: Percentage of activity against Trypanosoma cruzi at 6.25 uM Concentration. The format is functional.
Details: not given
The essentials: as §4
On to `COc1ccc2nc3cc(Cl)ccc3c(NCCCN(CCCNc3c4ccc(Cl)cc4nc4ccc(OC)cc34)C(=O)C(C)NC(=O)OC(C)(C)C)c2c1` (stereo not drawn), for which the “Reduction of T. cruzi parasite load” value was 90%.

For the next experiment, the system named is Trypanosoma brucei. Description: Percentage of activity against Trypanosoma brucei at 6.25 uM.
Details: not given
In kind it is functional. The essentials:
(§5)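 Bloodstream-form T. brucei in HMI-9 medium, 10 000 parasites/well, exposed to 12.5, 6.25, 3.13 and 1.56 µM drug for 4 days. Read-out is % inhibition of parasite multiplication. Macrophage toxicity judged on mouse primary peritoneal macrophages.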
Turning to `COc1ccc2nc3cc(Cl)ccc3c(NCCCN(CCCNc3c4ccc(Cl)cc4nc4ccc(OC)cc34)C(=O)C(C)NC(=O)OC(C)(C)C)c2c1` (stereo not drawn), the “Inhibition of parasite multiplication” value stood at 100%.

A further experiment relates to Trypanosoma brucei. The experiment in a line: Percentage of activity against Trypanosoma brucei at 12.5 uM. The format is functional.
Details: not given
The essentials: as §5
With `COc1ccc2nc3cc(Cl)ccc3c(NCCCN(CCCNc3c4ccc(Cl)cc4nc4ccc(OC)cc34)C(=O)C(C)NC(=O)OC(C)(C)C)c2c1` (stereo not drawn), the “Inhibition of parasite multiplication” value was 100%.

The test system of a further experiment is Trypanosoma brucei. Description: Percentage of activity against Trypanosoma brucei at 1.56 uM.
Details: not given
The format is functional. A digest of the protocol: as §5
Take `COc1ccc2nc3cc(Cl)ccc3c(NCCCN(CCCNc3c4ccc(Cl)cc4nc4ccc(OC)cc34)C(=O)C(C)NC(=O)OC(C)(C)C)c2c1` (stereo not drawn): the “Percent inhibition of parasite multiplication” value is given as 100%.

The subject of the next experiment is Trypanosoma brucei. Description: Percentage of activity against Trypanosoma brucei at 3.13 uM. In kind it is functional.
Details: not given
A digest of the protocol: as §5
`COc1ccc2nc3cc(Cl)ccc3c(NCCCN(CCCNc3c4ccc(Cl)cc4nc4ccc(OC)cc34)C(=O)C(C)NC(=O)OC(C)(C)C)c2c1` (stereo not drawn) gave a Parasite growth inhibition of 100%.

A further experiment deals with Plasmodium falciparum. Description: Growth inhibition of chloroquine-sensitive Plasmodium falciparum 3D7.
Details: not given
In turn, `COc1ccc2nc3cc(Cl)ccc3c(NCCCN(CCCNc3c4ccc(Cl)cc4nc4ccc(OC)cc34)C(=O)C(C)NC(=O)OC(C)(C)C)c2c1` (stereo not drawn) came in with an IC50 of 22 nM.
